Most compounds without a hit are left out; they make up all but 4% or so of the library.
INS promoter inh: TRM-6 insulin promoter activity inhibition; 130,000 compounds, 0.9% hits; inhibition, % at 2 µM; TRM-6 cells (human fetal islet line), insulin promoter-eGFP reporter, imaging; reporter expression induced with tamoxifen;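 active = inhibition above the mean plus 3 SD, with well images judged a real hit on visual review, cut at about 60% in these data, passing the limit was not always enough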
Yeast growth inh: yeast BB579 growth reduction in restrictive medium; 140,000 compounds, 0.51% hits; inhibition, % at 10 µM; S. cerevisiae BB579 growth, OD615, 48 h; AID 804;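 active = inhibition above a set limit, 3 SD over the mean compound inhibition, cut at about 44% in these data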
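Material: Saccharomyces cerevisiae DeaD strain BB579, replicative lifespan model yeast; buffer or medium: CSMM-D restrictive synthetic medium containing dextrose (glucose); compound: 10 µM single dose, DMSO 0.25%; timing: 48 h compound exposure at 30 °C after 4 h preincubation; signal: turbidity as optical density at 615 nm; benchmarks: positive control amphotericin B 10 µg/mL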
Yeast lifespan up: yeast lifespan extension | S. cerevisiae growth with nicotinamide, OD615; deaD strain in restrictive glucose medium | inhibition of the nicotinamide effect, % at 10 µM | 130,000 compounds, 0.68% hits;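 active = inhibition above a set limit, placed 3 SD over the median of all compounds, cut at about 26% in these data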;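 also: 0% = nicotinamide-treated wells and 100% = cells grown without nicotinamide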
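Buffer or medium: CSMM-D glucose medium, restrictive; test system: modified budding yeast, DeaD strain; compound: single dose 10 µM compound, 0.25% DMSO; schedule: culture preincubation 4 h, compound exposure 48 h, both 30 °C; detection: optical density (absorbance) at 615 nm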
Mdm2 ligase inh: blocks human Mdm2 ubiquitin ligase activity; Q00987; cell-based MDM2 ubiquitination luciferase reporter, 2 h; 0 = plate control, 100 = twice control, blank-subtracted; signal enhancement, % at 5 µM; 210,000 compounds, 0.11% hits; AID 1230;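 active = signal enhancement of 30% or more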;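 also: luminescence tracks abundance of the self-degrading MDM2-luciferase fusion protein; higher signal means inhibition of MDM2 E3 ligase activity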
Target sequence (Q00987 whole entry, looked up, the tested form may be a part): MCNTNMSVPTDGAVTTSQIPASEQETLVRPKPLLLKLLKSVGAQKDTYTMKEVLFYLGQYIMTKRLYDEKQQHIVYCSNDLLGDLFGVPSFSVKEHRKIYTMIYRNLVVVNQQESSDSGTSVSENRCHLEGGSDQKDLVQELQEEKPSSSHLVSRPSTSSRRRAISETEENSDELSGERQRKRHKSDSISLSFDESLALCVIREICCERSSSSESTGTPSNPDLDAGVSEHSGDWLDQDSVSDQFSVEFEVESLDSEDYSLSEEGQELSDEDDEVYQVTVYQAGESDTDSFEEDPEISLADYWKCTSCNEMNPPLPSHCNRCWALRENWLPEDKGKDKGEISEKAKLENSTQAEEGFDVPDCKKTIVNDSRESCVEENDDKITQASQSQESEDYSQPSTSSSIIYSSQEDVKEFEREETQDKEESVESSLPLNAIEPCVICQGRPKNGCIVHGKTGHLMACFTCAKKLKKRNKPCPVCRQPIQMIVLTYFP
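Assay system: stable mammalian line carrying autodegrading MDM2–luciferase fusion reporter; amount: 2000 cells seeded into each well; buffer or medium: DMEM; benchmarks: plate control and blank wells; signal: luciferase luminescence; timing: 2 h compound exposure at 37 °C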
Measles CPE: protection of cells from measles virus; protection (pct of control), % at 4 µM; 140,000 compounds, 1.5% hits; AID 841; Measles virus-infected cells, CPE protection, absorbance; in the data active = protection mostly above about 24%, no sharp cut-off; inactive = mostly below about 26%
RAM network inh: inhibitors of the yeast RAM network | inhibition, % at 50 µM | S. cerevisiae dse1pr::URA3 reporter, 5-FOA growth OD615, 2 d; analog-sensitive cbk1-as2 kinase mutant strain | 190,000 compounds, 1.8% hits;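 active = inhibition above a set limit, 3 SD over mean compound inhibition, cut at about 8.4% in these data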;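 also: 0% = DMSO-only wells with no growth and 100% = 10 µM 1-NA-PP1 full growth; inhibition rescues growth on 5-FOA so higher OD means more RAM inhibition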
The depositor's hits bear a star; . = no result given; + = active, no number.

SMILES	INS promoter inh	Yeast growth inh	Yeast lifespan up	Mdm2 ligase inh	Measles CPE	RAM network inh
Cn1cnnc1SC1c2cccc3cccc(c23)C1NS(=O)(=O)c1ccccc1 (stereo not drawn)	-13	-35	2	-7	15	3
O=[N+]([O-])c1ccc(CN2CCCCCC2)s1	.	54*	4	-18	5	-1
CCOC(=O)c1c(-c2ccc(OC)cc2)csc1NC(=O)CSc1ncnc2sccc12	.	-56	4	-14	43*	4
Nc1cc2c(cc1C(=O)c1ccc(Cl)cc1)OCCO2	76*	-31	-15	-8	9	-1
Cc1nn(Cc2cccc(C(=O)NCC(C)C)c2)c(C)c1Br	-38	-12	.	-7	27*	0
COc1ccccc1/C=C(/C(=O)OCC(=O)N(C)Cc1ccccc1)c1ccccc1	.	-13	-2	-9	9	10*
O=C(c1ccc(NC(=S)NCc2ccco2)cc1)N1CCCCC1	-29	.	.	-15	.	0
CCc1nnc(NC(=O)CN2C(=O)c3ccccc3S2(=O)=O)s1	31	-21	-1	2	40*	2
COc1ccc(-c2nnc(NC(=O)C3=COCCO3)o2)cc1	50	7	-3	1	3	0
Cc1cccc(-n2c(=S)[nH]c3sc4c(c3c2=O)CCc2ccccc2-4)c1	25	.	.	-1	.	6
O=C(CN1CCN(S(=O)(=O)c2cc(Cl)ccc2Cl)CC1)Nc1ccc2c(c1)OCCO2	.	-42	-12	-27	42*	1
CC1CCN(C(=O)C2(NC(=O)Nc3cccc(F)c3)CCCCC2)CC1	-256	-35	.	.	22	1
CCOc1cc(NC(=O)C2CC2)c(OCC)cc1NC(=O)c1ccccn1	-3	-10	-9	-18	11	4
Cc1cc(N2C(=O)CC(Cc3ccccc3)C2=O)no1 (stereo not drawn)	67	-9	+	-16	11	4
Cc1cc(C)c2nc(NNC(=O)c3ccc(S(=O)(=O)N4CCc5ccccc5C4)cc3)sc2c1	-256	31	1	.	5	2
CN(c1ccccc1)c1ccc(/C=C/[N+](=O)[O-])cc1	.	100*	-11	2	0	6
CCOC(=O)C(NC(=O)CC)(Nc1ccccc1)C(F)(F)F (stereo not drawn)	-86	-41	1	-2	24*	2
CCN(CC)c1ccc(NC(=O)c2cccc(C)c2)cc1S(=O)(=O)Nc1ccccc1OC	39	-21	2	-14	10	3
C/C(=N\NC(=S)NCc1ccccc1)c1ccc(Br)cc1	.	.	.	1	.	9.9*
Cc1cccc(OC(=O)c2ccc3nccnc3c2)c1	43	-15	-22	-17	3	4
CCc1cccc(C)c1NC(=O)CN(C)Cc1ccccc1F	-13	-5	9	12	5	1
CC1(C)Nc2ccc(O)cc2-c2c1ssc2=S	6	-23	-6	-1	3	2
COC(=O)CS(=O)(=O)c1nnc([C@H](Cc2ccccc2)NC(=O)OC(C)(C)C)o1	70*	-47	-8	5	15	2
C#CCOCCOCCOCCNc1nc(N2CCN(C(=O)[C@H](CCC(=O)O)n3cc(C(N)[C@H](C)CC)nn3)CC2)nc(N2CCN(C(=O)[C@H](CCC(=O)O)n3cc(C(N)[C@H](C)CC)nn3)CC2)n1 (stereo partly drawn)	.	.	.	.	.	0
COC(=O)Cn1c2ccccc2c2nc(C)sc21	5	49*	-13	2	3	0
SMILES	INS promoter inh	Yeast growth inh	Yeast lifespan up	Mdm2 ligase inh	Measles CPE	RAM network inh
COc1cccc(C2C(C(=O)c3cccs3)=C(O)C(=O)N2c2cc(C)on2)c1 (stereo not drawn)	.	-25	6	-15	37*	8
Cc1cc(CSc2ccccc2)ccc1NC(=O)c1ccc(Br)cc1	.	-9	6	6	25	4
[O-]/[N+](=C/c1ccc(F)cc1)c1ccccc1	-19	-30	-23	-11	32	1
Cc1nc(SCc2ccc([N+](=O)[O-])cc2)nc2ccccc12	-4	2	-13	2	15	9.5*
CCCCOC(=O)c1ccc(NC(=O)CSC2=Nc3ccccc3C3CC=NN23)cc1 (stereo not drawn)	.	-21	-12	-15	16	8.4*
CCN(CC)c1ccc(/C=N/Nc2ccc(C)cc2)c(O)c1	-30	-26	-10	-5	4	1
Cc1cc(NC(=O)CCN2C(=O)C3C4C=CC(C4)C3C2=O)c2ccccc2n1 (stereo not drawn)	50	-25	-10	-2	45*	2
COc1ccc2c(C)cc3n[nH]c(=S)n3c2c1	.	.	.	-11	.	.

High-throughput results as filed in PubChem.
